Only some compounds are listed: those with a hit (about 5.8% of all), similar ones and a draw of the others.
PLK1 inh: blocks human PLK1 kinase activity; inhibition, % at 10 µM; recombinant PLK1 kinase, TR-FRET peptide phosphorylation; hit rate 0.53% among 97,000;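 active means inhibition of 50% or more in the single-concentration screen; inactive means inhibition below 50%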;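 further: 0% = DMSO max control and 100% = H-89 dihydrochloride min control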
Target sequence (P53350 whole entry, looked up): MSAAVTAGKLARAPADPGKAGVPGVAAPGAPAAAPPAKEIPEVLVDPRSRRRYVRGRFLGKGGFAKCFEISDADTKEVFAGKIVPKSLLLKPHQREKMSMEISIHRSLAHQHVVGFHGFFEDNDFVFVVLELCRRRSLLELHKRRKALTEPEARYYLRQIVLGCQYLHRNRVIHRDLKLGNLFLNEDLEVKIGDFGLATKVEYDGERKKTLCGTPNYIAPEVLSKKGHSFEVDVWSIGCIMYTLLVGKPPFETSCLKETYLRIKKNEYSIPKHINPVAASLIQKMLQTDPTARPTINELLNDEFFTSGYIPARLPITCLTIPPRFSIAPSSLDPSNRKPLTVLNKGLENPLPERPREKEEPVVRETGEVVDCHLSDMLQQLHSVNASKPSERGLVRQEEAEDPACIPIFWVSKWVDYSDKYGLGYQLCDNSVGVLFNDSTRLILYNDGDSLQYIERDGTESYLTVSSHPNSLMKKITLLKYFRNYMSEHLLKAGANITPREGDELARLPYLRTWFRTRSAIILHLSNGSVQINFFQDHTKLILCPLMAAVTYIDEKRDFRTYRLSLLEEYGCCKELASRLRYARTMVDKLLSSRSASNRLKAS
HIV Rev-RRE inh: disrupts HIV-1 Rev binding to RRE RNA | P05866 | inhibition, % at 8 µM | hit rate 0.79% among 97,000 | Rev peptide-RRE RNA binding, FRET | AID 704;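 active means inhibition above the screen-wide mean plus 3 SD, cut at about 35% in these data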;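 further: 0% = median DMSO wells and 100% = median Neomycin B control wells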
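Material: labelled RRE RNA duplex and labelled Rev peptide / Buffer or medium: HEPES pH 7.5 salt buffer with EDTA / Compound dosing: single point, 8 µM final nominal compound concentration / Benchmarks: DMSO low control, neomycin B high control / Timing: 5 min preincubation and 15 min binding, 25 °C / Technique: FRET fluorescence readout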
PTK2B oligo ant: antagonists of human Pyk2 oligomerization | Q14289 | z-score (the deposit names both 25 µM and 10 µM) | Q293 cells, Pyk2 FERM NanoBiT luminescence; active compounds read low | hit rate 0.83% among 99,000 | AID 1347419;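 active means Z-score of -3 or lower, scaled per plate to the spread of control and sample wells; inactive means z-score above -3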;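 further: negative z-score means lost luminescence so less FERM oligomerization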
Cav3 T inh: inhibitors of human Cav3.2 T-type calcium channel; Cav3.2-expressing cells, Fluo-4 calcium fluorescence FDSS; active compounds read low; hit rate 4% among 100,000; B-score at 10 µM; AID 449739;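 active means single-dose well whose peak fluorescence ratio is a statistical outlier from its plate by either plate-standardised score or position-corrected B-score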
FAK blocker: blocks human focal adhesion kinase activity. Q05397. biochemical FAK kinase activity assay. inhibition, %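 (tested at 7 µM)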. hit rate 0.84% among 97,000. AID 727; in the data active means inhibition above about 19%;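 further: 0% = DMSO and 100% = reference compound high control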
PLK1 PBD inh: Plk1 (human) PBD binding inhibition; Plk1 PBD phosphopeptide binding, fluorescence polarization; inhibition, %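 (tested at about 20 µM)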; hit rate 0.13% among 97,000; in the data active means inhibition above about 34%, passing the limit was not always enough
* hit, by the source's call; x = no result given; [ ] = dose if it differs, or a comment.

SMILES	PLK1 inh	HIV Rev-RRE inh	PTK2B oligo ant	Cav3 T inh	FAK blocker	PLK1 PBD inh
CCN(CC)S(=O)(=O)c1ccc2oc(C(=O)NCc3ccc(F)cc3)c(C)c2c1	x	x	-1.31	-6.82*	x	x
CC1CN(c2oc(COc3ccc(Cl)cc3Cl)nc2C#N)CC(C)O1 (stereo unspecified)	-4.1	10.2	-0.39	-4.71*	5.1	-7.5
O=C(CSc1nnc(-c2ccco2)n1Cc1ccccc1)OC1CCCCC1	-11.6	7.2	-1.3	-6.23*	3.6	-6.7
C=CCOC(=O)C1=C(C)OC(N)=C(C#N)C1c1ccoc1 (stereo unspecified)	-3.5	27.7	0	-0.184	-2.8	-41.2
CCOc1ccccc1NC(=O)C(=O)/C=C(\O)c1cc(OC)ccc1OC	-4.1	1.0	-0.31	-9.6*	-3.1	-2.0
Cc1ccc(-c2nnc(CSc3nnc(COc4cccc5ccccc45)n3-c3ccccc3)o2)cc1	-12.9	-5.3	-0.37	x	2.6	47.4*
CCN(CC)c1ccc(C2NCC(c3ccc([N+](=O)[O-])cc3)O2)cc1 (stereo unspecified)	-10.4	6.8	-3.16*	1.86	-0.1	-14.4
Cc1ccc(C)c(NC(=S)NC(NC(=O)/C=C/c2ccccc2)C(Cl)(Cl)Cl)c1 (stereo unspecified)	-10.2	3.6	-0.75	-6.9*	2.6	-29.8
Cc1cc(C)cc(NC(=O)CN2CCc3ccccc3C2)c1	-12.0	7.9	-1.38	-2.99	-3.9	2.6
Cc1sc2nc(CN(Cc3ccccc3)C(=O)NC3CCCCC3)[nH]c(=O)c2c1C	50.3*	8.2	-3.01*	-2.32	1.0	-9.3
Brc1ccc(C2Nc3cccc4cccc(c34)N2)o1	10.1	0.9	0.03	-5.4*	1.9	-2.6
NC1=NC[C@H](c2ccccc2)N1CCc1cccc(F)c1	x	x	x	0.0711	x	x
O=C(CNC(=O)c1ccccc1)NCC1COc2ccccc2O1 (stereo unspecified)	-1.1	3.1	0.42	0.933	-1.4	-40.5
Cc1ccc(C2=[N+]([O-])C3(CCCCC/C3=N\NC(N)=S)N(O)C2(C)C)o1 (stereo unspecified)	-9.8	1.3	x	x	6.9	-10.1
CCc1cccc(NC(=O)CCSCCC(=O)Nc2cccc(CC)c2)c1	-39.9	10.8	0.12	-7.46*	0.7	5.5
N#Cc1nc(COc2ccc(Br)cc2)oc1N1CCN(Cc2ccccc2)CC1	-0.4	10.8	0.74	-7.83*	-4.0	-7.7
CC(C(=O)OCC(=O)Nc1ccc2c(c1)OCO2)N1C(=O)c2ccccc2C1=O (stereo unspecified)	-6.5	3.3	1.3	-0.586	-6.3	-40.8
CC(C)(C)OC(=O)N1CCC[C@H]1c1nnc(SCc2ccc(Cl)cc2Cl)o1	-11.2	4.2	-2.14	-5.78*	4.4	10.3
O=C(O)C1CCCN1S(=O)(=O)c1ccc2[nH]c(=O)c(=O)[nH]c2c1 (stereo unspecified)	-4.8	5.1	0.53	-0.404	0.0	-7.5
CCCCC(=O)NC(c1ccco1)c1c(O)ccc2ccccc12 (stereo unspecified)	-5.5	1.7	-1.41	-5.51*	2.2	-14.1
CCc1ccc(OCc2nc(-c3ccccn3)no2)c(Br)c1	-3.5	13.0	-1.57	-4.58*	2.5	-12.2
COCCn1c(=NC(=O)CSC(C)=O)sc2cc(OC)ccc21	x	x	x	-5.94*	x	x
Cc1nc2ncnn2c(C)c1CCC(=O)NCCCN1CCN(c2cccc(Cl)c2)CC1	-7.9	4.2	0.02	x	3.0	-4.4
Cc1nnc(-c2ccccc2)c(=O)n1/N=C/c1c(O)ccc2ccccc12	-59.1	129.6*[fluorescence artefact?]	-0.47	-2.77	2.9	-1.8
CCOC(=O)c1cccc(NC(=O)c2cccnc2)c1	x	x	-0.44	0.294	x	x
SMILES	PLK1 inh	HIV Rev-RRE inh	PTK2B oligo ant	Cav3 T inh	FAK blocker	PLK1 PBD inh
c1csc(C2Nc3cccc4cccc(c34)N2)c1	12.2	2.4	-0.88	-1.3	0.9	-3.6
C=CCn1c(SCC(=O)Nc2sccc2C(N)=O)nc2ccccc2c1=O	-11.2	8.4	-2.59	0.797	1.4	13.5
COc1ccc(CC(=O)c2ccc(O)cc2O)cc1	x	x	x	-0.615	x	x
CC(=O)Nc1ccccc1-c1nc2ccc(C(=O)N3CCN(c4cc(C)ccc4C)CC3)cc2[nH]c1=O	-7.4	-0.7	x	-3.66*	-0.1	-7.6
Cc1ccc(C(=O)Nc2nc(C(C)(C)C)cs2)s1	-6.5	10.2	-1.94	-4.76	-1.2	14.7
Cc1sc2ncn(C(C)C(=O)OC3CCCCC3)c(=O)c2c1C (stereo unspecified)	-9.7	10.3	-0.93	-3.1	4.3	-11.5
O=C(Nc1cccc(C(F)(F)F)c1)c1ccc2nc(-c3ccco3)c(-c3ccco3)nc2c1	17.2	15.9	-0.35	-4.77*	14.3	-7.1
O=C(Cn1c(=O)c2c(ncn2C2CCCC2)n(Cc2ccccc2)c1=O)N1CCc2ccccc21	-0.1	4.4	-0.57	-4.45*	-1.8	2.5
CCn1c(SCC(=O)Nc2cc(OC)ccc2OC)nnc1C1CCCCC1	-0.1	5.0	0.21	0.679	-9.0	-1.6
Cc1ccc(C(=O)C(OC(=O)CNC(=O)c2ccc(Cl)cc2)c2ccccc2)cc1 (stereo unspecified)	-8.8	9.7	-0.63	-7.12*	-1.4	22.3
COc1ccccc1[C@@H]1C(c2cccc(Cl)c2)=NN(c2ccc(Br)cc2)[C@H]1C(=O)N1CCOC1=O	x	x	x	0.139	x	x
COC(=O)c1ccc(OCC(=O)Nc2nn(-c3ccccc3)nc2C(N)=O)cc1	x	x	0.35	0.424	x	x
CNC(=S)N1CCN(c2c(F)cc3c(=O)c(C(=O)O)cn(C4CC4)c3c2OC)CC1C (stereo unspecified)	8.8	1.6	0.26	4.38*	-1.6	-5.1
O=C(COC(=O)c1c2c(nc3ccccc13)CCCC2)Nc1ccc2c(c1)OCO2	-6.2	6.2	-3.47*	-2.52	9.8	11.7
Cc1ccccc1NC(=O)CSc1nnc(Cc2cccn2C)n1-c1ccc(F)cc1	-0.2	2.5	x	-1.43	-0.9	-16.9
Cc1nc(N2CCc3ccccc32)[nH]c(=O)c1CCC(C)C	-11.4	5.6	x	x	-1.0	-10.4
O=S(=O)(NC1CC1)c1ccc(S(=O)(=O)N2CCN3CCCC3C2)cc1 (stereo unspecified)	52.8*	4.7	0.22	-0.308	3.9	-0.3
CC1CCN(c2nc(-c3ccco3)c3c(c2C#N)CC(C)(C)OC3)CC1	x	x	x	0.452	x	x
COc1ccc(-c2onc3ccc(Cl)cc23)cc1	-12.1	6.1	1.3	0.136	-0.7	-7.7
O=C(CCCCCN1C(=O)c2ccccc2C1=O)NCc1ccccn1	-0.3	3.2	1.47	0.268	-6.1	-16.0
Cc1cc(/C=C2/SC(=S)N(c3cccc(C(F)(F)F)c3)C2=O)c(C)n1-c1cccnc1	-42.1	43.6*	0.28	0.0214	-0.6	-137.2
